In experiment [1] the target is T1, Anthranilate synthase component 1 (Salmonella typhimurium (strain LT2 / SGSC1412 / ATCC 700720)) (UniProt P00898).
T1 sequence (whole entry): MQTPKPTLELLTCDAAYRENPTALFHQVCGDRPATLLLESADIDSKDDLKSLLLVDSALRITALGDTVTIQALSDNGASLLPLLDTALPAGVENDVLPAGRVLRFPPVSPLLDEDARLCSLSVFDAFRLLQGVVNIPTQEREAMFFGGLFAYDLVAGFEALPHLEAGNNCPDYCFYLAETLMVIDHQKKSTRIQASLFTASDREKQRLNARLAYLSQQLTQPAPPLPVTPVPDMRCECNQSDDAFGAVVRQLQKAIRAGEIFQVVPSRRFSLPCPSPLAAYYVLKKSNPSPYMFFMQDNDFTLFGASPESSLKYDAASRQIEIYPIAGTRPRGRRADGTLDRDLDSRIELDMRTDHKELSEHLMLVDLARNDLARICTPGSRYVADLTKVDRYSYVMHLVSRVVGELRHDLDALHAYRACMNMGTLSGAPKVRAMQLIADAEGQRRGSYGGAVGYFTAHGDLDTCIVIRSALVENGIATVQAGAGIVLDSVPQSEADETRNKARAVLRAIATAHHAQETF
Description: Mixed-type inhibition of Salmonella Typhimurium anthranilate synthase trpE expressed in Escherichia coli BL21(DE3) using chorismate as substrate by double reciprocal plot. Particulars: Salmonella enterica subsp. enterica serovar Typhimurium. In a few lines: (§1)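 S. typhimurium anthranilate synthase partial complex (TrpE2TrpG2), 2.2 nM, in a fluorescence assay read at 390 nm emission, 313 nm excitation, 25 °C. Buffer: 100 mM phosphate pH 7.0, 20 mM L-glutamine, 5 mM MgCl2 (saturating). Reactions were started with enzyme. Inhibitor ranged 10 μM–8 mM; chorismate ranged 0.5–5 KM. Ki versus chorismate came from initial rates.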

In experiment [2] the target is Anthranilate synthase component 1 (Salmonella typhimurium (strain LT2 / SGSC1412 / ATCC 700720), UniProt P00898). The experiment can be described thus: Inhibition of Salmonella Typhimurium anthranilate synthase trpE:trpD […] coexpressing stop codon in trpD gene for encoding aminotransferase activity by spectrophotometry for enzyme-substrate-inhibitor complex. More on the design: species or system Salmonella enterica subsp. enterica serovar Typhimurium.

The target in experiment [3] is T2, Isochorismate synthase EntC (Escherichia coli K-12, UniProt P0AEJ2).
T2 sequence (P0AEJ2 whole entry): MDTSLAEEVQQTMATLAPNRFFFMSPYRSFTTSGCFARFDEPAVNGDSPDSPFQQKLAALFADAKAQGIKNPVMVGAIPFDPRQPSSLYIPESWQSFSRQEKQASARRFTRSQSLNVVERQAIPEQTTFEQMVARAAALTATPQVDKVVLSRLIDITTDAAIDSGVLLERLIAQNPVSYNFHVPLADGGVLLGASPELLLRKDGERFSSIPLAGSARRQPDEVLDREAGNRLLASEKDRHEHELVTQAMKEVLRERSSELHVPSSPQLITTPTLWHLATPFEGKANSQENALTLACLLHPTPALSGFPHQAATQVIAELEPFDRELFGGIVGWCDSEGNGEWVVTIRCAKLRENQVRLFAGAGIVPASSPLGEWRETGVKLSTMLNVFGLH
The experiment can be described thus: Inhibition of Escherichia coli K12 IS expressed in Escherichia coli BL21(DE3) by spectrophotometry. In a few lines:
(§2)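 Isochorismate synthase EntC (His-tagged, pET28a, BL21(DE3)) at 75 nM, coupled to excess EntB (2 μM) and 2 units LDH. Read-out was NADH oxidation at 340 nm, 25 °C. Buffer: 50 mM triethanolamine pH 7.8, 1 mM MgCl2 (saturating), 100 μM NADH. Inhibitor ranged 10 μM–8 mM; chorismate ranged 0.5–5 KM. Ki versus chorismate came from initial rates.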

Experiment [4] concerns the target Aminodeoxychorismate synthase component 1 PabB (Escherichia coli K-12) (UniProt P05041). Description: Competitive inhibition of Escherichia coli K12 ADCS by double reciprocal plot in presence of cofactor Mg2+.
Experiment [5] shares this target. Description: Competitive inhibition of Escherichia coli K12 ADCS using chorismate as substrate by double reciprocal plot.
Experiment [6] addresses T1, Anthranilate synthase component 1 (Salmonella typhimurium (strain LT2 / SGSC1412 / ATCC 700720)). Description: Competitive inhibition of Salmonella Typhimurium anthranilate synthase trpE expressed in Escherichia coli BL21(DE3) by double reciprocal plot in presence of cofactor Mg2+. Particulars: Salmonella enterica subsp. enterica serovar Typhimurium.
Experiment [7] concerns the target T3, Isochorismate synthase EntC (Escherichia coli K-12) (UniProt P0AEJ2).
T3 sequence (whole entry): T2 sequence (P0AEJ2 whole entry)
The experiment can be described thus: Noncompetitive inhibition of Escherichia coli K12 IS expressed in Escherichia coli BL21(DE3) by double reciprocal plot in presence of cofactor Mg2+. In a few lines: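 IS (75 nM) in an EntB/LDH coupled assay, with NADH loss read at 340 nm, 25 °C. Buffer: 50 mM triethanolamine pH 7.8, 100 μM NADH. Chorismate was held saturating at 200 μM while Mg2+ was varied 5–500 μM. Inhibitor ranged 10 μM–8 mM; the inhibition pattern came from initial rates.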

Experiment [8] has as its target T4, Anthranilate synthase component 1 (Salmonella typhimurium (strain LT2 / SGSC1412 / ATCC 700720), UniProt P00898).
T4 sequence (P00898 whole entry): T1 sequence (whole entry)
Description: Inhibition of Salmonella Typhimurium anthranilate synthase trpE:trpD […] coexpressing stop codon in trpD gene for encoding aminotransferase activity by spectrophotometry for enzyme-inhibitor complex. Further details: species or system Salmonella enterica subsp. enterica serovar Typhimurium.

Experiment [9] addresses T3, Isochorismate synthase EntC (Escherichia coli K-12). The experiment can be described thus: Competitive inhibition of Escherichia coli K12 IS expressed in Escherichia coli BL21(DE3) using chorismate as substrate by double reciprocal plot. In a few lines: as §2
Experiment [10] deals with Aminodeoxychorismate synthase component 1 PabB (Escherichia coli K-12) (UniProt P05041). Description: Noncompetitive inhibition of Escherichia coli K12 ADCS using chorismate as substrate by double reciprocal plot.
The target is the same in experiment [11]. Description: Noncompetitive inhibition of Escherichia coli K12 ADCS by double reciprocal plot in presence of cofactor Mg2+.
In experiment [12] the target is T1, Anthranilate synthase component 1 (Salmonella typhimurium (strain LT2 / SGSC1412 / ATCC 700720)). The experiment can be described thus: Noncompetitive inhibition of Salmonella Typhimurium anthranilate synthase trpE expressed in Escherichia coli BL21(DE3) using chorismate as substrate by double reciprocal plot. Particulars: Salmonella enterica subsp. enterica serovar Typhimurium. In a few lines: as §1

pKi: −log10 of the molar value. The source made the active and inactive calls. No cut-off for these calls is given here.

Aminodeoxychorismate synthase component 1 PabB (Escherichia coli K-12), sequence (P05041 whole entry, looked up): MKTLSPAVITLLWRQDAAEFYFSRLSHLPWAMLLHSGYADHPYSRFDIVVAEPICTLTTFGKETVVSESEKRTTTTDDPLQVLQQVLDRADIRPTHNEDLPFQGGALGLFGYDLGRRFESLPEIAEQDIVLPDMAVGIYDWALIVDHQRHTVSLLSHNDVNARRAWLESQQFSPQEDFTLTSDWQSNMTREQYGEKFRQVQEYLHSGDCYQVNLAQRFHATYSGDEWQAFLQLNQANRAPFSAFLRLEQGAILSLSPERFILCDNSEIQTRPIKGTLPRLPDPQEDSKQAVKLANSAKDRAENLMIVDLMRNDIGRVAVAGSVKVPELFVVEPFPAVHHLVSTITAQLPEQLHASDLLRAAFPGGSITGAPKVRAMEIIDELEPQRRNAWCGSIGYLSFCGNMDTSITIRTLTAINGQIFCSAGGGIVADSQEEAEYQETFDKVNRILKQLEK

Regarding `NC(=O)C1(NC(=O)[C@H](CCCNC(=O)c2cccc(OCC(=O)O)c2)NC(=O)c2ccc(Oc3ccccc3)cc2)CCS(=O)(=O)CC1`, the outcome in [1], in experiment [4], in experiment [5], in [6], in experiment [7] and in experiment [9] was Active. Also, the pKi is 2.99 in experiment [2], 3.77 in experiment [3] and 3.24 in experiment [8].

As for `NC(=O)c1cccc(OCC(=O)O)c1`, the result in experiment [1], in [4], in [5], in experiment [6], in experiment [7] and in [9] was Active. Also, the values for the pKi in experiment [2], in [3] and in experiment [8] were 2.59, 2.59 and 3.12, respectively.

Consider `Cc1ccc(C(=O)N[C@@H](CSCCCNC(=O)c2cccc(OCC(=O)O)c2)C(=O)N[C@@H](Cc2cccc(Cl)c2)C(N)=O)c([N+](=O)[O-])c1O`, for which the result in experiment [1], in [4], in experiment [5], in [6], in experiment [7] and in experiment [9] was Active. Also, the pKi in experiment [3] is 3.82; in [8], 4.02.

`CC(C(=O)N[C@@H](CCCNC(=O)c1cccc(OCC(=O)O)c1)C(=O)NCCc1cccc2c1oc1c(CCC(N)=O)cccc12)c1ccc([N+](=O)[O-])cc1` (stereo not given in full): the outcome in experiment [1], in experiment [4], in experiment [5], in experiment [6], in [7] and in experiment [9] was Active. Besides, the pKi is 3.96 in [2], 3.72 in [3] and 3.60 in [8].

Turning to `O=C(O)COc1cccc(C(=O)O)c1`, the outcome in [1], in experiment [4], in experiment [5], in [6], in experiment [7] and in [9] was Active. Also, the negative-log Ki (pKi) in experiment [2] was 3.26; in experiment [3] it was 2.89; in experiment [8], 3.68.

Regarding `Cc1ccc(C(=O)N[C@@H](C)C(=O)N[C@@H](Cc2cccc(Cl)c2)C(N)=O)c([N+](=O)[O-])c1O`, the outcome in experiment [10], in experiment [11], in experiment [7], in [12] and in [9] was Active. The pKi in experiment [3] was 3.30; in experiment [8], 3.70.

Turning to `Cc1ccc(C(=O)N[C@@H](CCCNC(=O)c2cccc(OCC(=O)O)c2)C(=O)N[C@@H](Cc2cccc(Cl)c2)C(N)=O)c([N+](=O)[O-])c1O`, the values for the pKi in experiment [3] and in experiment [8] were 3.44 and 4.39, respectively. For the same molecule, the outcome in experiment [5], in experiment [6], in [7] and in [9] was Active.

With `NC(=O)C1(NC(=O)[C@H](CCCNC(=O)c2cccc(OCC(=O)O)c2)NC(=O)c2ncccc2C(=O)c2ccccc2)CCCCC1`, the result in experiment [1], in [4], in experiment [5], in [6], in experiment [7] and in experiment [9] was Active. For the same molecule, the pKi in [2] was 2.97; in experiment [3], 3.37; in [8], 3.31.

Consider `Cc1ccc(C(=O)N[C@@H](CCCNC(=O)c2cccc(OCC(=O)O)c2)C(=O)N[C@@H](Cc2ccc(C#N)cc2)C(N)=O)c([N+](=O)[O-])c1O`, for which the outcome in experiment [1], in [4], in [5], in experiment [6], in experiment [7] and in experiment [9] was Active. The pKi was 4.09 in experiment [2], 3.59 in [3] and 4.55 in experiment [8].

For `Cc1ccc(C(=O)N[C@@H](CCCCNC(=O)c2cccc(OCC(=O)O)c2)C(=O)N[C@@H](Cc2cccc(Cl)c2)C(N)=O)c([N+](=O)[O-])c1O`, the result in experiment [1], in experiment [4], in [5], in experiment [6], in [7] and in [9] was Active. Also, the figures for the pKi in experiment [2], in experiment [3] and in [8] were 4.27, 3.68 and 4.70, respectively.

Regarding `Cc1ccc(C(=O)N[C@@H](CCCCN)C(=O)N[C@@H](Cc2cccc(Cl)c2)C(N)=O)c([N+](=O)[O-])c1O`, the result in [10], in [11], in experiment [7] and in experiment [9] was Active. The negative-log Ki (pKi) is 3.10 in experiment [3] and 3.96 in experiment [8].

(Values after ChEMBL document CHEMBL1157909, “Targeting multiple chorismate-utilizing enzymes with a single inhibitor: validation of a three-stage design” (J Med Chem, 2010).)
